This sample holds only a part of the variants without activity.
B1: tRNA (parent)
chain: GUUCCGUUGGCGUAAUGGUAACGCGUCUCCCUCCUAAGGAGAAGACUGCGGGUUCGAGUCCCGUACGGAACG

Variants of: B1
Assay: yeast fitness relative to wild type (ratio to wild type); higher = fitter; tRNA-Arg(CCU), competitive growth, 37 C, YPD
In short: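 Variants of the tRNA-Arg(CCU) gene were chemically synthesised with a 3% per-site mutation rate across 69 sites and placed at the native genomic locus in Saccharomyces cerevisiae. Six parallel replicates of the pooled strains were competed in YPD at 37°C for 24 hours, and gene amplicons from the start and end populations were read by 100-nucleotide paired-end sequencing. Darwinian fitness relative to wild type was derived from changes in genotype frequencies. Genotypes required ≥ 100 starting reads, and estimates < 0.5 were set to 0.5.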

| Variant | yeast fitness |
| --- | --- |
| GUUACGUUGGCGUAAUGGUUACGCGUCUCCCUCGUAAGGAGAAGACUGCGGGUUGGAGUACCGUACGGAACG [C4A A20U C34G C55G C60A] | ≤ 0.5 |
| GUUACGUUGGCGUAAUGGUAGCGCGUCUCCCUUCUAAGGAGAAGACUGCGCGUUCGAGUCCCGUACGGAACG [C4A A21G C33U G51C] | ≤ 0.5 |
| GUUACGUUGGCGUACUGGUAACGCGUCUCCCUCCUAAGGAGAAGACUGCGGGUUUGAGUCCCGUACGGAACG [C4A A15C C55U] | 0.58 |
| GUUACGUUGGCGUAAUGGUACUGCGUCUCCCUCCUAAGGAGAAGACUGCGGGUUCGAGUCCCGUACGGAACG [C4A A21C C22U] | 0.651 |
| GUUACGUUGGCGUAAUGGUUACACGUCUCCCUCCUAAGGAGAAGACUGCGGGUUCGAGUCCCGUAUGGAACG [C4A A20U G23A C66U] | ≤ 0.5 |
| GUUACGUUGGCGUAAUGGUGACGCGUCGCCCUCCUAAGGAGAAGACUGCGGGUUCGAGUCCCGUACGCACCG [C4A A20G U28G G68C A70C] | ≤ 0.5 |
| GUUACGUUGGCGUAAUGGUAACGCGUCUCCCUCCUAAGGCCAAGACUGCGGGUUCGAGUCCCGUACGGAACG [C4A A40C G41C] | ≤ 0.5 |
| GUUACGUUGGCGUAAUGGUACCGCGUCUCCCUCCUAAGGAGAAGACUGCGGGUACGAGUCCCGUACGGAACG [C4A A21C U54A] | ≤ 0.5 |
| GUUACGUUGGCGUUAUGGUAACGCGUCUCACUCCUAAGGAGAAGACUGCGGGUUCGAGUCCCGUACCGAACG [C4A A14U C30A G67C] | ≤ 0.5 |
| GUUACGUUGGCGUAAUGGUUACGCGUCUCCCUCCUAAGGAGAAGACUGCGGGUUCGAGUCCCGUACGGAACG [C4A A20U] | 0.707 |
| GUUACGUUGGCGUAAUGGUUACGCGUCUCCCUCCUAAGGAGAACACUGCGGGUUCGAGUACCGUACGGAACG [C4A A20U G44C C60A] | ≤ 0.5 |
| GUUACGUUGGCGUAAUGGUAACGCGUCUCCCUCCUGAGGAGAAGACUGCGGGUUCGAGUCCCGUACGGAACG [C4A A36G] | 0.87 |
| GUUACGUUGGCGUGAUGGUAACGCGUCUCGCUCCUAAGGAGAAGGCUGCGGGUUCGAGUCCCGUACGGAACG [C4A A14G C30G A45G] | 0.758 |
| GUUACGUUGGCGUAAUGGUUACGCGUCACCUUCCUAAGGAGAAGACUGCGGGUUCGAGUCCCGUUCGGAACG [C4A A20U U28A C31U A65U] | ≤ 0.5 |
| GUUACGUUGGCGUACUGGUAACGCGUCUCCCUCCUAAGGAGAAGACUGCGGGUUCGAGUCCCGUACGGAUCG [C4A A15C A70U] | ≤ 0.5 |
| GUUACGUUGGCGUAGUGGUAACGCGUCUCCCUGCUAAGGAGAAGACUGCGGGUUCGAGUACCGUACGGAACG [C4A A15G C33G C60A] | ≤ 0.5 |
| GUUACGUUGGCGUAGUAGUAACGCGUCUCCCCCCUAAGGAGAAGACUGCGGGUUCGAGUCCAGUACGGUACG [C4A A15G G17A U32C C62A A69U] | ≤ 0.5 |
| GUUACGUUGGCGUGAUGGUAACGUGUCUCCCGCCUAAGGAGUGGACUGCGGGUUCGAGUCCCGUAUGGAACG [C4A A14G C24U U32G A42U A43G C66U] | ≤ 0.5 |
| GUUACGUUGGCGUAAUGGUAGCGCGUCUCCCUCCUAAGGAGAAGACUGGGGGUUCGAGUCCCCUACGGAACG [C4A A21G C49G G63C] | 0.538 |

| Variant | yeast fitness |
| --- | --- |
| GUUACGUUGGCGUAAUGGUACCGCGUCUCCCUCCUAAGGAGAAGACUGCGGGUUCGAGUCCCGUACGGACCG [C4A A21C A70C] | ≤ 0.5 |
| GUUACGUUGGCGUUAUGGUAACGCGUCUCCCUCCUAAGGAGAAGACUGCGGGUUCGAGUCCCGUACGGAACG [C4A A14U] | 0.698 |
| GUUACGUUGGCGUGAUGGUAACGCGUCUCCCUCCUAAGGAGAAGACUGCGGGUUCGAGUCCCGUACGGAACG [C4A A14G] | 0.72 |
| GUUACGUUGGCGUAAUGGUAACGCGUCUCCCUCCUAAGGAGAAGACUGCGGGUUCGUGUCCCGUACGGAACG [C4A A57U] | 0.714 |
| GUUACGUUGGCGUAAUGGUAACGCGUCUCCCUCCUAAGGUGAUGACUGCGGGUUCGAGUCCCGUACGGAUCG [C4A A40U A43U A70U] | ≤ 0.5 |
| GUUACGUUGGCGUAAUGGUGACGCGUCUCCCUCCUAAGGAGAAGACUACGGGUUCGAGUCCCGUACGGCACG [C4A A20G G48A A69C] | ≤ 0.5 |
| GUUACGUUGGCGUAAUGGUCACGCGUCUCCCUCCUAAGGAGAAGACUGCCGGUUCGAGUCCCGUCCGGAACG [C4A A20C G50C A65C] | ≤ 0.5 |
| GUUACGUUGGCGUAAUGGUAACGCGUCUCCCUCCUAAGGAGAAGACUGCGGGUUCGAGUCCCGUACGGACCG [C4A A70C] | 0.993 |
| GUUACGUUGGCGUAAUGGUCACGCGUCUCCCUCAUAAGCAGAUGACUGCGGGUUCGAGUCCCGUACGGAACG [C4A A20C C34A G39C A43U] | 0.512 |
| GUUACGUUGGCGUAAUGGUAACGCGUCUCCCUCCUAAGGAGAUGACUGCGGGUUCGAGUCCUGUACGGAACG [C4A A43U C62U] | 0.791 |
| GUUACGUUGGCGUACUGGUAACGCGUGUCCCUCCUAAGGAGAAGACUGCGGGUUCGAGUCCGGUACGGAACG [C4A A15C C27G C62G] | ≤ 0.5 |
| GUUACGUUGGCGUAAUGGUGACGCGUCUCCCUCCUAUGGAGAAGACUGCGGGUUCGAGUCACGUACGGAACG [C4A A20G A37U C61A] | ≤ 0.5 |
| GUUACGUUGGCGUAAUGGUAACGCGUCUCCCUCCUAAGGAGAAGCCAGCGGGUUCGAGUCCCGUACGGAGCG [C4A A45C U47A A70G] | ≤ 0.5 |
| GUUACGUUGGCGUAAUGGUUACGCGUCUCCCUCCUAAGGAGAAGACUGCGGGUUCGAGUCCCGUAUGGAACG [C4A A20U C66U] | ≤ 0.5 |
| GUUACGUUGGCGUAAUGGUGACGCGUCUCCCUCCUAAGGAGAACGCUGCGGGUUCGAGUCCCGUACGGAACG [C4A A20G G44C A45G] | 0.506 |
| GUUACGUUGGCGUAAUGGUUACGCGUCUCUCUCCUAAGGAGAAGACUGCGGGUUCGAGUCCCGUACGGAACG [C4A A20U C30U] | ≤ 0.5 |
| GUUACGUUGGCGUAAUGGUGACGCGUCUCCCUCGUAAGGAGAAGACUGCGGGUUCGAGUCCCGUAUGGAACG [C4A A20G C34G C66U] | ≤ 0.5 |
| GUUACGUUGGCGUUAUGGUAACGCGUUACCCUCCUAAGGAGAAGACUGCGGGUUCGAGUCCCGUACGGAACG [C4A A14U C27U U28A] | 0.859 |
| GUUACGUUGGCGUAAUGGUAGCGCGUCUCCCUCCUAAGGAGAAGACUGCGGGUUCGAGUUCCGUACGGAACG [C4A A21G C60U] | 0.544 |
